From PubChem
Most compounds without a hit are left out; they make up all but 2.6% or so of the library.
T cell HTS: modulators of CD8 T cell-vesicle binding, primary screen, mouse 2C CD8+ T cells, flow cytometry; AID 2052, 2009; 2C CD8+ T cell-vesicle binding; stronger effect = lower value; hit rate 0.068% among 330,000; response (vesicle binding), % at 7 µM;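 active = response, share of CD8 T cells binding vesicles, and their 90th percentile fluorescence all below set limits, cut at about 80% in these data, passing the limit was not always enough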;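 note: values below 100% mean blocked vesicle binding to the CD8+ T cells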
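Incubation: binding step 1.5 h, 37 °C, antibody labelling 20 min, ice; system: murine 2C transgenic CD8+ T lymphocytes; technique: cytometric PE anti-B7-1 and Alexa647 anti-CD8 signals after 1% paraformaldehyde fixation; also added: QL9-charged Drosophila Ld/ICAM-1/B7-1 vesicles; control set: naked versus QL9-loaded vesicles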
EP2 mod: EP2 receptor modulators, cAMP readout, primary screen, cell-based, HTRF cAMP, PGE2 stimulation. induction, % at 25 µM. Prostaglandin E2 receptor EP2 subtype (Homo sapiens), P43116. AID 940, 2007. EP2-expressing cells, cAMP HTRF FRET, PGE2 co-stimulation. hit rate 0.83% among 260,000;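 active = compounds whose cAMP rise, as percent of the full-agonist control response, exceeds 60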;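 note: rat C6 glioma line stably carrying human EP2 under a CMV promoter; the protocol text gives 20 µM as final concentration; 100% = response of wells given 1 µM PGE2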
Target sequence (P43116 whole entry, looked up): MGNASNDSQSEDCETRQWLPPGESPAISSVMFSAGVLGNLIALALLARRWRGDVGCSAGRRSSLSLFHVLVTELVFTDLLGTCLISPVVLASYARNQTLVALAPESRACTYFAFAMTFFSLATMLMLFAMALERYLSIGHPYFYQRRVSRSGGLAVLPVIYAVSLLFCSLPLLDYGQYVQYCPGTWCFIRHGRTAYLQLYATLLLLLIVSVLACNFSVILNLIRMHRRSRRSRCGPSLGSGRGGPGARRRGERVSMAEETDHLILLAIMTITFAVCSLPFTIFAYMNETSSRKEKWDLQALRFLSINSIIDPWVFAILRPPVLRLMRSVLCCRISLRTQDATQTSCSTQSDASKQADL
Exocytosis inh: LAMP-1 surface exposure blockers, TALL-104 cells – cell-based, flow cytometry, MLPCN library, primary screen; TALL-104 LAMP-1 surface exposure; cells stimulated with thapsigargin and PMA; inhibition, % at 10 µM; hit rate 0.66% among 360,000; AID 651702, 2012;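 active = inhibition above about 55%, limit read from the data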
MC4R ag barr: MC4R agonists recruiting beta-arrestin, primary screen, cell-based, luminescence, agonist arm of biased-ligand search | Melanocortin receptor 4 (Homo sapiens), P32245 | U2OS MC4R beta-arrestin complementation; percent of melanotan II response, DMSO zero | activation, % at 8.9 µM | hit rate 0.98% among 360,000 | AID 540308, 2011;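 active = activation above a per-plate cutoff, the mean activation of sample wells on that plate plus 3 SD, cut at about 8% in these data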
MC4R antagonist: MC4R antagonists of cAMP signaling, primary screen, cell-based, TR-FRET, antagonist arm of biased-ligand search; MC4R-expressing cells, MTII-stimulated cAMP, LANCE TR-FRET; inhibition, % at 6.5 µM; hit rate 0.48% among 360,000;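 active = inhibition above its plate's cutoff, the mean of tested wells on that plate plus 3 SD, cut at about 29% in these data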;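 note: 0% = Melanotan II alone and 100% = Melanotan II plus saturating MCL0020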
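material = U2OS cells stably expressing human melanocortin 4 receptor (MC4R) | also added = Melanotan II challenge | dosing = single nominal compound dose of 6.5 µM | detection = TR-FRET with Eu-cAMP and labeled anti-cAMP, 671 nm | replication = singlicate | timing = compound 30 min, challenge 1 h, detection 1 h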
EP2 antag: human EP2 receptor antagonists, primary screen, TR-FRET cAMP, C6 glioma cells; Prostaglandin E2 receptor EP2 subtype (Homo sapiens), P43116; C6 glioma cells expressing human EP2; cells stimulated with saturating PGE2; inhibition, % at 25 µM; hit rate 0.52% among 260,000; AID 1422, 2008;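 active = percent inhibition above 40 after rounding to a whole number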;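 note: rat C6 glioma host cells with rolipram phosphodiesterase inhibitor present; the protocol text gives 20 µM as final concentration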
Granule exo CP1: inhibitors of lytic granule exocytosis, confirmation, TALL-104 cells, flow cytometry, Cherry Pick01; hit rate 11% among 1,500; shares compounds with Exocytosis inh; LAMP-1 externalization; stimulated with PMA plus thapsigargin; inhibition, % at 10 µM; in the data active = inhibition above about 60%;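 note: 0% = stimulated vehicle wells and 100% = unstimulated wells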
An asterisk follows results filed as active; i = inactive; . = no result given.

SMILES | T cell HTS | EP2 mod | Exocytosis inh | MC4R ag barr | MC4R antagonist | EP2 antag | Granule exo CP1
CC1(C)CC=CC(COC(=O)c2ccccc2C(=O)O)C1 (stereo not drawn) | . | . | 14 | -2 | 5 | . | .
COc1cccc(O)c1CN1CCC(C(=O)Nc2ccc(-c3cccc(C)c3)cc2)CC1 | 146 | . | 66* | 7 | 6 | . | 14
CCN(CC)CCN(C(=O)c1cc2ccccc2cc1OC)c1nc2ccc(OC)cc2s1 | 219 | . | 65* | -1 | 1 | . | -4
Cc1ccccc1CNC(=O)C1CCCN(c2nnc(C)c3c(C)n(-c4ccccc4)nc23)C1 (stereo not drawn) | i | . | 74* | 6 | 9 | . | 1
O=[N+]([O-])c1ccc(Cl)c(/C=N/NC(=S)Nc2ccccc2)c1 | 243 | 37 | -2 | 1 | -3 | 5 | .
C=C(C)CSc1nc2ccccc2c(=O)n1Cc1ccccc1 | . | 26 | . | . | . | 9 | .
COc1ccc2c(c1)CCc1c(C(=O)NCc3ccc(F)cc3)noc1-2 | 676 | -9 | -2 | 7 | 12 | 12 | .
COc1cc(NC(=O)c2ccccc2OCc2ccccc2)cc(OC)c1OC | 187 | . | 84* | 3 | -4 | . | -7
CCCS(=O)(=O)N1CCC(C(=O)N2CCc3ccccc3C2)CC1 | 500 | -18 | 2 | -2 | 0 | 9 | .
CCN(CC)S(=O)(=O)c1ccc(N2CCCC2)c(NC(=O)c2ccc(OC)cc2OC)c1 | 265 | 17 | 72* | -1 | 6 | 3 | -10
COc1ccc(C)cc1NC(=O)c1nn(-c2ccccc2)cc1OC | 136 | . | 100* | 2 | 2 | . | -1
CCc1noc(C)c1C(=O)OCC(=O)Nc1ncc(Cl)cc1Cl | 142 | . | 6 | 0 | 0 | . | .
NC1=NN=C(c2ccc3c(c2)OCCO3)CS1 | 234 | 6 | 0 | 0 | 8 | 8 | .
CC1(C(=O)NCc2ccccc2Br)CCN1Cc1c(F)cccc1F (stereo not drawn) | . | . | 8 | 5 | -6 | . | .
COc1cc(O)c(C(CC(=O)N2CCCC(C)C2)c2cc(OC)c(OC)c(OC)c2)c(OC)c1 (stereo not drawn) | 358 | 2 | 58* | -2 | 3 | 9 | -15
COc1cccc(CN2C(=O)C(C)N(C(=O)c3c(F)cccc3F)c3ccccc32)c1 (stereo not drawn) | 197 | . | 56* | -1 | 5 | . | 8
Cc1cc(/C=N/NC(=O)c2ccc(CN3CCOCC3)cc2)c(C)n1-c1ccccc1 | 315 | -9 | -1 | -1 | -6 | 8 | .
COc1ccc2[nH]c(=O)c(C(c3nnnn3Cc3ccccc3)N3CCc4ccccc43)cc2c1 (stereo not drawn) | . | 43 | . | . | . | 11 | .
O=C1c2ccsc2SCCN1Cc1ccccc1Cl | 331 | 43 | 1 | 1 | 6 | 11 | .
O=C1CCC(C(=O)N(CCO)Cc2ccccc2)CN1CCc1cccc(F)c1 (stereo not drawn) | . | . | -20 | -3 | -3 | . | .
COc1ccc(OC)c(-c2csc(NC(=O)Cc3ccccc3)n2)c1 | 234 | . | 59* | 4 | 3 | . | -13
COc1cc(CN(C)CC2CCCN(CCc3cccc(C(F)(F)F)c3)C2)ccc1O (stereo not drawn) | 279 | . | 56* | 0 | 2 | . | -3
CCCCn1nc(C)cc1NC(=O)c1ncoc1-c1ccc(F)cc1 | . | -25 | . | . | . | 2 | .
CCc1ccc2nc(N3CCN(C)CC3)c(C#N)cc2c1 | 325 | -5 | 2 | -1 | 8 | 10 | .
COc1ccc(-c2cc(C(=O)Nc3cc(C)on3)no2)cc1 | 173 | 1 | 4 | . | . | 10 | .
